Consider one compound from ChEMBL document CHEMBL2021884, “Azaindenoisoquinolines as topoisomerase I inhibitors and potential anticancer agents: a systematic study of structure-activity relationships” (2012).

Calls of active or inactive are those of the source. The rule behind the calls is not given here.

One experiment concerns DU-145. The experiment is described as follows: Growth inhibition of human DU145 cells after 48 hrs by sulforhodamine B assay. It counts as functional. The note with it: DU-145, 48 h. The gist of the method: (§1)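 NCI 60-cell-line screen: cells exposed 48 h to five 10-fold dilutions starting at 100 μM (range 10−4 to 10−8 M), then stained with sulforhodamine B. Optical densities relative to control plotted against log concentration. GI50 interpolated between points above and below 50% growth. Single determinations.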

Experiment [1] addresses T1, DNA topoisomerase 1 (Homo sapiens) (UniProt P11387).
T1 sequence (whole entry): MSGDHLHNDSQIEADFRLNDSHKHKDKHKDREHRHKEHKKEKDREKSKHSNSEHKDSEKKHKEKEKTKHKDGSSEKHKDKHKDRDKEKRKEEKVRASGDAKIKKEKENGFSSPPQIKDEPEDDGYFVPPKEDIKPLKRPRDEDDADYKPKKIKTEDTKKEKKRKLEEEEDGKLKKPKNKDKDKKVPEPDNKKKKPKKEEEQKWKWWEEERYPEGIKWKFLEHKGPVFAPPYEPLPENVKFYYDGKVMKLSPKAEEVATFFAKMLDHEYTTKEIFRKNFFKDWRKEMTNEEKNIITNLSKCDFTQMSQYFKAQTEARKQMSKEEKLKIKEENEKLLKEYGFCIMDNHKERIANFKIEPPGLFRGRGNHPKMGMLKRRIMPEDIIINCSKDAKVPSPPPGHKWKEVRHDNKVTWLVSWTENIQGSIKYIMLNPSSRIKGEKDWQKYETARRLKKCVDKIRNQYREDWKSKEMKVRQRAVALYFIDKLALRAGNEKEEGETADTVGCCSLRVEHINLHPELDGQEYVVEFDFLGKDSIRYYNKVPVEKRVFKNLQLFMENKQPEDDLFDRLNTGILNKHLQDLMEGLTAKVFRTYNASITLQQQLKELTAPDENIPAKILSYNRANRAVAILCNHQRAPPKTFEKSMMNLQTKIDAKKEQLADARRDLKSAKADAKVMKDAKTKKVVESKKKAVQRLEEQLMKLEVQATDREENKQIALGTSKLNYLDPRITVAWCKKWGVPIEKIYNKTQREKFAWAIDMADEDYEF
Kind of experiment: Inhibition of human recombinant topoisomerase 1-mediated DNA cleavage using [32P]-3'-end-labeled 117-bp DNA fragment as substrate at 100 uM after 20 mins by SDS-PAGE analysis. Put shortly:
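Human recombinant Top1 purified from baculovirus. Substrate: 117-bp oligonucleotide 3′-end-labeled by Klenow fill-in with [α-32P]dGTP, ~2 nM. Compounds tested at 0.1–100 μM. Stopped with 0.5% SDS plus formamide loading dye. Cleavage sites scored on gel.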

In the next experiment the test system is HOP-62. Kind of experiment: Growth inhibition of human HOP62 cells after 48 hrs by sulforhodamine B assay. As to conditions: HOP-62, 48 h. In kind it is functional. The gist of the method:
as §1

Another experiment deals with UACC-62. Kind of experiment: Growth inhibition of human UACC62 cells after 48 hrs by sulforhodamine B assay. As to conditions: UACC-62, 48 h. In kind it is functional. The gist of the method: as §1
(Sulforhodamine B stains cellular protein and so reports cell mass.)

The next experiment deals with SF-539. Kind of experiment: Growth inhibition of human SF539 cells after 48 hrs by sulforhodamine B assay. It counts as functional. The note with it: SF-539, 48 h. The gist of the method: as §1
The subject of a further experiment is MCF7. Kind of experiment: Growth inhibition of human MCF7 cells after 48 hrs by sulforhodamine B assay. In kind it is functional. The note with it: MCF7, 48 h. Put shortly:
as §1

Another experiment deals with SN12C. The experiment is described as follows: Growth inhibition of human SN12C cells after 48 hrs by sulforhodamine B assay. It counts as functional. The gist of the method: as §1

As for `COc1cc2c3c(n(C)c(=O)c2cc1OC)-c1cc2c(cc1C3=O)OCO2`, the GI50 (usually the concentration at which growth is held to half of that of the control) with DU-145 worked out at 4.8 µM; with HOP-62, 2.8 µM; in the experiment on UACC-62, 0.56 µM; in the experiment with SF-539 it was 1.7 µM; in the experiment on MCF7, 1.9 µM; in the experiment with SN12C it was 26 µM. In addition, the inhibition entry in experiment [1] is “Active”.
